Compound activity deposited in PubChem by several laboratories.
LANA-H2B inh – blocks KSHV LANA binding to histone H2A/H2B. Q9QR71. inhibition, % (no concentration beside the values). cell-free LANA-H2A/H2B peptide, fluorescence polarization. 0.6% of 320,000 active; in the data active means inhibition mostly above about 10%, no sharp cut-off; inactive means mostly below about 6.7%
TRPN1 ag – zebrafish TRPN1 (NompC) channel agonism. 0.18% of 220,000 active. AID 1424. HEK293 zebrafish TRPN1-YFP, Fluo-8 calcium fluorescence; 100% = response to 87 µM carbachol. activation, % at 3 µM;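 active means activation above its plate's cutoff, the mean activation of test wells on that plate plus 3 SD, cut at about 19% in these data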;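 further: 0% = DMSO alone and 100% = 87 µM carbachol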
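System: zebrafish TRPN1-YFP in HEK293 cells / Dosing: 3 µM single point / Timing: dye loading 1 h at 37 °C, then 30 min room temperature / Signal: Fluo-8 calcium fluorescence, excitation 470-495 nm, emission 515-575 nm / Read-out basis: percent activation from peak over basal fluorescence ratio, control-normalized / Control set: high carbachol 87 µM, low DMSO alone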
TAAR1 agonist – agonists of human TAAR1; Q96RJ0; CHO RD-HGA16 TAAR1, Fluo-8 calcium fluorescence; vehicle wells 0%, saturating PEA agonist 100%; activation, % at 3 µM; 0.99% of 360,000 active; AID 624467;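 active means activation above the mean activation of all test compounds in the run plus 3 SD, cut at about 38% in these data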
Target sequence (Q96RJ0 whole entry, looked up): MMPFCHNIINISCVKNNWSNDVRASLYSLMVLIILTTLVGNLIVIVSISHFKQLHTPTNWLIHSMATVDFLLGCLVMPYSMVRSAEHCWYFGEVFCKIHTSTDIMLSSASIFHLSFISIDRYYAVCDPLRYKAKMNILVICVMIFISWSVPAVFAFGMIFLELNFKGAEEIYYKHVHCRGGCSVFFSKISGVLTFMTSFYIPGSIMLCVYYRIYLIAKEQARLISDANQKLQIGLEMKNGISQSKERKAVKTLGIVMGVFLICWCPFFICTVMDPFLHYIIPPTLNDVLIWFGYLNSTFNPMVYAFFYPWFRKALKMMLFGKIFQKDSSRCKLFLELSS
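Benchmarks: low control DMSO, high control PEA (EC100); System: CHO RD-HGA16 cells carrying human TAAR1 plus Gα16; Detection: Fluo-8 fluorescence, 5 s baseline then 140 s kinetic read; Schedule: 17-24 h plating, Fluo-8 75 min 37 °C, 30 min RT; Read-out basis: % activation from peak over basal fluorescence ratio, DMSO-to-PEA scaled.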
TAAR1 antagonist – human TAAR1 antagonism; Q96RJ0; AID 624466; 1.5% of 360,000 active; inhibition, % at 3 µM; CHO RD-HGA16 TAAR1, Fluo-8 calcium fluorescence, antagonist;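 active means inhibition above a per-plate cutoff, the mean inhibition of test compounds on that plate plus 3 SD, cut at about 49% in these data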;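 further: 0% = DMSO plus EC80 beta-PEA response and 100% = DMSO alone without agonist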
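test system = CHO RD-HGA16 cells bearing hTAAR1 | replication = singlicate | controls = DMSO-only wells and EC80 β-PEA-stimulated wells | reagent = EC80 β-phenethylamine stimulus | read-out basis = percent inhibition of PEA-evoked calcium signal, max/basal emission ratio | schedule = seeding 17-24 h prior, 75-min 37 °C, 30-min RT dye loading | signal = kinetic Fluo-8 calcium fluorescence measurement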
GPR7 antag – human neuropeptides B/W receptor 1 antagonism. P48145. GPR7-expressing cells, fluorescence antagonist assay. inhibition, % at 4.4 µM. 1.1% of 290,000 active. AID 1861; in the data active means inhibition above about 16%, passing the limit was not always enough;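 further: cells stimulated with the agonist NPW; 0% = agonist with vehicle and 100% = vehicle without agonist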
TRPML3 ag – activates the human TRPML3 channel; Q8TDD5; 0.29% of 220,000 active; activation, % at 3 µM; HEK293 TRPML3-YFP, Fluo-8 calcium fluorescence; 100% = the carbachol control signal;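 active means activation above its plate's cutoff, the mean activation of the plate's test wells plus 3 SD, cut at about 12% in these data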;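 further: 0% = DMSO only wells and 100% = carbachol wells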
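Test system – HEK293 line with stable expression of human TRPML3-YFP channel · Control set – carbachol 87 µM final as high control (100%), DMSO as low control (0%) · Signal – Fluo-8 calcium dye fluorescence, ex 470-495, em 515-575 nm · Incubation – 1-h 37 °C dye load, 5-s basal, 120-s post-compound reads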
GPR7 antag cf – confirmation of human GPR7 antagonists | shares compounds with GPR7 antag | AID 1952 | inhibition, % at 4.4 µM | 52% of 2,400 active | GPR7-expressing cells, calcium fluorescence antagonist mode; in the data active means inhibition above about 24%;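 further: stimulated with the GPR7 agonist NPW; 0% = agonist plus vehicle and 100% = vehicle alone without agonist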
MCHR1 antag – antagonizes human MCHR1, a GPR7 antagonist counter-screen; shares compounds with GPR7 antag; MCHR1-expressing cells, fluorescence antagonist assay; inhibition, % at 4.4 µM; 62% of 2,400 active; AID 2148; in the data active means inhibition above about 22%;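 further: 0% = vehicle with agonist and 100% = vehicle without agonist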
Starred values were filed as active, the others as inactive. In the library only some 3.4% were active in any assay of this set; here they are far more common.

How did O=C(NCCc1c[nH]c2ccccc12)c1ccc2[nH]c(=O)c(=O)[nH]c2c1 do in these assays?
LANA-H2B inh: 5; TAAR1 agonist: 0; TAAR1 antagonist: -7; GPR7 antag: 40*; GPR7 antag cf: -23; MCHR1 antag: 12

Results for COc1ccc(CC(=O)N2CCNC2=O)cc1 ?
LANA-H2B inh: 0; TRPN1 ag: 1; TAAR1 agonist: 5; TAAR1 antagonist: 5; GPR7 antag: 30*; TRPML3 ag: 0; GPR7 antag cf: -13; MCHR1 antag: -1

How did O=[N+]([O-])c1ccccc1-c1cc(-c2cc(Cl)ccc2O)n[nH]1 do in these assays?
LANA-H2B inh: 3; TRPN1 ag: -1; TAAR1 agonist: 24; TAAR1 antagonist: 37; GPR7 antag: 3; TRPML3 ag: 1

How did O=C(Nc1csc([N+](=O)[O-])c1)Nc1ccccc1Cl do in these assays?
LANA-H2B inh: -8; TRPN1 ag: 14; TAAR1 agonist: 10; TAAR1 antagonist: 23; GPR7 antag: 41*; TRPML3 ag: 9; GPR7 antag cf: 51*; MCHR1 antag: 62*

What do the screens show for `COc1ccc(C(=O)NC(=S)NNC(=O)c2ccco2)cc1`?
LANA-H2B inh: -9; TAAR1 agonist: 7; TAAR1 antagonist: -8; GPR7 antag: -1

What do the screens show for `Cc1ccc(OCc2nc(C#N)c(N3CCN(Cc4ccccc4)CC3)o2)cc1`?
LANA-H2B inh: -1; TRPN1 ag: 2; TAAR1 agonist: 3; TAAR1 antagonist: 18; GPR7 antag: 43*; TRPML3 ag: 1; GPR7 antag cf: 44*; MCHR1 antag: 51*

What do the screens show for `NS(=O)(=O)c1cccc(NC(=O)COC(=O)CC2CC3CCC2C3)c1` (stereo not given)?
LANA-H2B inh: -5; TRPN1 ag: 1; TAAR1 agonist: 2; TAAR1 antagonist: -13; GPR7 antag: 36*; TRPML3 ag: 2; GPR7 antag cf: -6; MCHR1 antag: -6

Results for COCC(=O)Nc1nc2ccccc2s1 ?
LANA-H2B inh: 1; TRPN1 ag: 2; TAAR1 agonist: 4; TAAR1 antagonist: 12; GPR7 antag: 1; TRPML3 ag: 1

What do the screens show for `CC1CCc2c(nc3sc4c(c3c2N)CCCC4)C1` (stereo not given)?
LANA-H2B inh: -2; TRPN1 ag: -1; TAAR1 agonist: 3; TAAR1 antagonist: -1; GPR7 antag: 22*; TRPML3 ag: 1; GPR7 antag cf: 21; MCHR1 antag: 20

How did C=CC[C@H](CC(=O)NCCO)C(=O)NCCOC(=O)[C@@H](CC=C)Cc1ccc(F)cc1 do in these assays?
LANA-H2B inh: 2; TAAR1 agonist: 7; TAAR1 antagonist: 14

Results for CC(C)(C)C(=O)Nc1sc2c(c1C#N)CCN(Cc1ccccc1)C2 ?
LANA-H2B inh: -4; TAAR1 agonist: 3; TAAR1 antagonist: 19; GPR7 antag: -4

How did Cc1ccccc1-c1cc2nc(NCCN3CCNC3=O)n(C)c(=O)c2s1 do in these assays?
TAAR1 agonist: 3; TAAR1 antagonist: -24

How did COc1ccc(CN2CCc3c([nH]c4ccccc34)C2)cc1Br do in these assays?
LANA-H2B inh: -8; TAAR1 agonist: 16; TAAR1 antagonist: -52; GPR7 antag: 42*; GPR7 antag cf: 52*; MCHR1 antag: 38*

Results for COc1ccc(Br)cc1C1NC(=O)NC(C)=C1C(=O)N(C)C (stereo not given) ?
LANA-H2B inh: -4; TRPN1 ag: 0; TAAR1 agonist: 7; TAAR1 antagonist: 10; GPR7 antag: 23*; TRPML3 ag: 0; GPR7 antag cf: 5; MCHR1 antag: 4

Results for C[C@@H]1ON(C)[C@H]2C[C@H]3c4cc(-c5ccc6c(c5)OCO6)ccc4CCN3C[C@@H]12 ?
TAAR1 agonist: 0; TAAR1 antagonist: -11

Results for O=C(CCC1CCCCC1)Nc1cccnc1 ?
LANA-H2B inh: -6; TRPN1 ag: -1; TAAR1 agonist: 11; TAAR1 antagonist: -9; GPR7 antag: 17; TRPML3 ag: 1
